Measurements taken from ChEMBL document CHEMBL5338794, “Optimization of Orally Bioavailable Antileishmanial 2,4,5-Trisubstituted Benzamides” (J Med Chem, 2023).
≈ marks a conversion by molar mass, not a printed value.

Assays:
Leishmania mexicana = test: Antileishmanial activity against renilla luciferase-expressing Leishmania mexicana promastigotes infected in mouse J774.A1 cells assessed as inhibition of intracellular amastigotes growth incubated for 96 hrs by Renilla luciferase assay; type: functional, organism-based; conditions: J774.A1, 96 h
BJ = test: Cytotoxicity against human BJ cells assessed as reduction in cell viability incubated for 72 hrs by Cell TiterGlo assay; type: functional, cell-based
[1] = Kinetic aqueous solubility of the compound in PBS at pH 7.4 incubated for 18 hrs by LC-MS analysis; type: physicochemical; conditions: read-out: Kinetic_solubility
[2] = Metabolic stability in CD-1 mouse liver microsomes assessed as half life at 1 uM and measured upto 60 mins in presence of NADPH regenerating system by LC-MS/MS analysis; type: ADME, Microsome; conditions: 1 h
How it was run: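 Half-life and intrinsic clearance determined by incubation with mouse liver microsomes.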

Row | solubility kinetic at 18 h [1] [µM] | t1/2 [2] [min] | Compound | EC50 (Leishmania mexicana) [nM] | EC50 (BJ) [nM]
1 | – | – | Cc1cc(Cl)c(Cl)cc1NC(=O)c1cc([N+](=O)[O-])c(F)cc1F | 300 | 1300
2 | – | – | Cc1ccc(-c2nc3ccccc3s2)cc1NC(=O)c1cc([N+](=O)[O-])c(N(C)CCN(C)C)cc1Cl | 400 | 6100
3 | – | – | Cc1ccc(-c2nc3ccccc3s2)cc1NC(=O)c1cc([N+](=O)[O-])c(NC2CCN(C)CC2)cc1Cl | 800 | 9200
4 | 5.3 (≈ 2.35 µg/mL) | 56 | Cc1cc(Cl)c(Cl)cc1NC(=O)c1cc([N+](=O)[O-])c(N2CCNCC2)cc1Cl | 100 | 14200
5 | – | – | Cc1ccc(C(F)(F)F)cc1NC(=O)c1cc([N+](=O)[O-])c(F)cc1Cl | 1700 | –
6 | – | – | O=C(Nc1cccc(-c2ncco2)c1)c1ccc(N2CCNCC2)c([N+](=O)[O-])c1 | 3100 | –
7 | – | – | O=C(Nc1cnc(Cl)c(Cl)c1)c1cc([N+](=O)[O-])c(F)cc1F | 200 | 1600
8 | – | – | O=C(Nc1ccc(Cl)c(Cl)c1)c1cc([N+](=O)[O-])c(F)cc1Cl | 900 | 4200
9 | – | – | Cc1ccc(C)c(NC(=O)c2cc([N+](=O)[O-])c(F)cc2Cl)c1 | 2400 | –
10 | – | – | Cc1ccc(Br)cc1NC(=O)c1cc([N+](=O)[O-])c(F)cc1Cl | 1400 | –
11 | – | – | O=C(Nc1cccc(-c2cccnc2)c1)c1cc([N+](=O)[O-])c(F)cc1Cl | 2000 | –
12 | – | – | Cc1ccc(-c2nc3ccccc3s2)cc1NC(=O)c1cc([N+](=O)[O-])c(Cl)cc1F | 2000 | –
13 | < 0.3 | 13 | Cc1ccc(-c2nc3ccccc3s2)cc1NC(=O)c1cc([N+](=O)[O-])c(N2CCN(C)CC2)cc1Cl | 800 | > 25000
14 | – | – | O=C(Nc1cccc(-c2nc3ccccc3o2)c1)c1cc([N+](=O)[O-])c(F)cc1Cl | 900 | > 30000
15 | – | – | Cc1ccc(-c2nc3ccccc3s2)cc1NC(=O)c1ccc(F)nc1 | 6400 | –
16 | – | – | O=C(Nc1ccc(F)c(F)c1)c1cc([N+](=O)[O-])c(F)cc1Cl | 1300 | –
17 | – | – | CN1CCN(c2cc(Cl)c(C(=O)Nc3cccc(-c4nccs4)c3)cc2[N+](=O)[O-])CC1 | 2100 | –
18 | – | – | Cc1ccc(-c2nc3ccccc3s2)cc1NC(=O)c1ccc(Cl)c([N+](=O)[O-])c1 | 20000 | –
19 | 31 (≈ 12.7 µg/mL) | 67 | Cc1cc(Cl)c(Cl)cc1NC(=O)c1ccc(N2CCNCC2)c([N+](=O)[O-])c1 | 800 | 24900
20 | – | – | O=C(Nc1cccc(-c2ncco2)c1)c1cc([N+](=O)[O-])c(F)cc1Cl | 900 | –
21 | – | – | O=C(Nc1cccc(-c2nc3ccccc3o2)c1)c1cc([N+](=O)[O-])c(F)cc1F | 800 | 4500
22 | – | – | Cc1ccc(-c2nc3ccccc3s2)cc1NC(=O)c1cnccc1Cl | 8800 | –
23 | – | – | Cc1ccc(-c2nc3ccccc3s2)cc1NC(=O)c1ccc(F)c([N+](=O)[O-])c1 | 1200 | –
24 | – | – | Cc1ccc(-c2nc3ccccc3s2)cc1NC(=O)c1cc([N+](=O)[O-])c(NCCN)cc1Cl | 300 | 6300
25 | – | – | Cc1ccc(-c2nc3ccccc3s2)cc1NC(=O)c1cc([N+](=O)[O-])c(N2CCNCC2)cc1Cl | 700 | > 14500
26 | – | – | COc1ccncc1C(=O)Nc1cc(-c2nc3ccccc3s2)ccc1C | 31000 | –
27 | – | – | Cc1ccc(-c2nc3ccccc3s2)cc1NC(=O)c1ccc(Br)cc1Cl | 57000 | –

Row | solubility kinetic at 18 h [1] [µM] | t1/2 [2] [min] | Compound | EC50 (Leishmania mexicana) [nM] | EC50 (BJ) [nM]
28 | – | – | Cc1ccc(-c2nc3ccccc3s2)cc1NC(=O)c1cc([N+](=O)[O-])c(N2CC3(CN(C(=O)OC(C)(C)C)C3)C2)cc1Cl | 63000 | –
29 | – | – | Cc1ccc(-c2nc3ccccc3s2)cc1NC(=O)c1cnccc1O | 53000 | –
30 | – | – | O=C(Nc1cccc(-c2nccs2)c1)c1cc([N+](=O)[O-])c(F)cc1Cl | 1300 | –
31 | – | – | Cc1ccc(-c2nc3ccccc3s2)cc1NC(=O)c1cc([N+](=O)[O-])c(N2CC3(COC3)C2)cc1Cl | 29000 | –
32 | 6.3 (≈ 3.12 µg/mL) | 130 | O=C(Nc1cncc(-c2nc3ccccc3s2)c1)c1cc([N+](=O)[O-])c(N2CCNCC2)cc1Cl | 600 | 15300
33 | – | – | O=C(Nc1cnc(Cl)c(Cl)c1)c1cc([N+](=O)[O-])c(F)cc1Cl | 500 | –
34 | – | – | Cc1cc(Cl)c(Cl)cc1NC(=O)c1cc([N+](=O)[O-])c(F)cc1Cl | 800 | 4200
35 | 188 (≈ 68.7 µg/mL) | 30 | Cc1cc(Cl)c(Cl)cc1NC(=O)c1ccc(N2CCNCC2)nc1 | 900 | 24000
36 | – | – | O=C(Nc1cccc(-c2nccs2)c1)c1cc([N+](=O)[O-])c(N2CCNCC2)cc1Cl | 1500 | –
37 | – | – | Cc1ccc(-c2nc3ccccc3s2)cc1NC(=O)c1cnccc1C#N | 51000 | –
38 | – | – | O=C(Nc1ccc(Cl)c(Cl)c1)c1ccc(N2CCNCC2)nc1 | 1400 | –
39 | – | – | N#Cc1ccc(NC(=O)c2cc([N+](=O)[O-])c(F)cc2Cl)cc1 | 1000 | –
40 | – | – | Cc1ccc(-c2nc3ccccc3s2)cc1NC(=O)c1cc([N+](=O)[O-])ccc1F | 64000 | –
41 | – | – | O=C(Nc1ccc(Cl)c(Cl)c1)c1ccc(F)c([N+](=O)[O-])c1 | 1100 | –
42 | – | – | CC(=O)Nc1cccc(NC(=O)c2cc([N+](=O)[O-])c(F)cc2Cl)c1 | 2900 | –
43 | – | – | O=C(Nc1ccc(F)c(Cl)c1)c1cc([N+](=O)[O-])c(F)cc1Cl | 1000 | –
44 | – | – | O=C(Nc1cccc(Cl)c1)c1cc([N+](=O)[O-])c(F)cc1F | 600 | 1800
45 | – | – | O=C(Nc1cccnc1)c1cc([N+](=O)[O-])c(F)cc1Cl | 4600 | –
46 | – | – | Cc1ccc(-c2nc3ccccc3s2)cc1NC(=O)c1cc([N+](=O)[O-])c(NCCN(C)C)cc1Cl | 800 | 17200
47 | – | – | O=C(Nc1ccc(F)cc1)c1cc([N+](=O)[O-])c(F)cc1Cl | 1200 | –
48 | 12.4 (≈ 5.94 µg/mL) | 130 | O=C(Nc1cncc(-c2nc3ccccc3o2)c1)c1cc([N+](=O)[O-])c(N2CCNCC2)cc1Cl | 800 | 3100
49 | – | – | Cc1ccc(-c2nc3ccccc3s2)cc1NC(=O)c1cnc(Cl)cc1Cl | 9800 | –
50 | – | – | O=C(Nc1ccc(-c2ccccc2)cc1)c1cc([N+](=O)[O-])c(F)cc1Cl | 1300 | –
51 | – | – | O=C(Nc1cccc(-c2nccs2)c1)c1cc([N+](=O)[O-])c(F)cc1F | 400 | 1500
52 | – | – | N#Cc1ccc(NC(=O)c2ccc(N3CCNCC3)c([N+](=O)[O-])c2)cc1 | 5400 | –
53 | – | – | Cc1ccc(-c2nc3ccccc3s2)cc1NC(=O)c1ccc(Cl)nc1 | 8200 | –
54 | 12.8 (≈ 6.3 µg/mL) | 120 | Cc1ccc(-c2nc3ccccc3o2)cc1NC(=O)c1cc([N+](=O)[O-])c(N2CCNCC2)cc1Cl | 200 | 19100

Row | solubility kinetic at 18 h [1] [µM] | t1/2 [2] [min] | Compound | EC50 (Leishmania mexicana) [nM] | EC50 (BJ) [nM]
55 | – | – | O=C(Nc1cncc(-c2nc3ccccc3s2)c1)c1cc([N+](=O)[O-])c(F)cc1Cl | 900 | 4900
56 | – | – | COc1cc(Cl)ncc1C(=O)Nc1cc(-c2nc3ccccc3s2)ccc1C | 42000 | –
57 | 22 (≈ 9.36 µg/mL) | 27 | Cc1ccc(-c2nc3ccccc3s2)cc1NC(=O)c1cc([N+](=O)[O-])c(F)cc1F | 600 | > 25000
58 | – | – | O=C(Nc1cccc(-c2nccs2)c1)c1ccc(N2CCNCC2)c([N+](=O)[O-])c1 | 1400 | –
59 | – | – | Cc1ccc(-c2nc3ccccc3s2)cc1NC(=O)c1ccc(N2CCNCC2)c([N+](=O)[O-])c1 | 300 | 8600
60 | – | – | Cc1ccc(-c2nc3ccccc3o2)cc1NC(=O)c1cc([N+](=O)[O-])c(N2CCN(C)CC2)cc1Cl | 800 | 4600
61 | – | – | Cc1ccc(-c2nc3ccccc3s2)cc1NC(=O)c1cc([N+](=O)[O-])c(N2CC3(CNC3)C2)cc1Cl | 700 | 11300
62 | – | – | O=C(Nc1cccc(Cl)c1)c1ccc(N2CCNCC2)c([N+](=O)[O-])c1 | 1400 | –
63 | – | – | CN1CCN(c2cc(Cl)c(C(=O)Nc3cncc(-c4nc5ccccc5s4)c3)cc2[N+](=O)[O-])CC1 | 900 | > 30000
64 | – | – | Cc1ccc(-c2nc3ccccc3s2)cc1NC(=O)c1cc([N+](=O)[O-])c(F)cc1Cl | 1200 | –
65 | – | – | Cc1ccc(NC(=O)c2cc([N+](=O)[O-])c(F)cc2Cl)cc1 | 1200 | –
66 | – | – | O=C(Nc1cnc(Cl)c(Cl)c1)c1ccc(N2CCNCC2)c([N+](=O)[O-])c1 | 1200 | –
67 | – | – | O=C(Nc1ccc(Cl)cc1)c1cc([N+](=O)[O-])c(F)cc1Cl | 1100 | –
68 | – | – | O=C(Nc1cncc(-c2nc3ccccc3o2)c1)c1cc([N+](=O)[O-])c(F)cc1Cl | 1000 | 2900
69 | – | – | Cc1ccc(-c2nc3ccccc3s2)cc1NC(=O)c1cnccc1F | 27000 | –
70 | – | – | Cc1ccc(-c2nc3ccccc3s2)cc1NC(=O)c1cc([N+](=O)[O-])ccc1C(F)(F)F | 56000 | –
71 | – | – | Cc1ccc(-c2nc3ccccc3s2)cc1NC(=O)c1ccc(Br)cc1F | 45000 | –
72 | – | – | O=C(Nc1cccc(-c2ccccn2)c1)c1cc([N+](=O)[O-])c(F)cc1Cl | 1100 | –
73 | – | – | Cc1ccc(-c2nc3ccccc3s2)cc1NC(=O)c1cc([N+](=O)[O-])c(NCCNC(=O)OC(C)(C)C)cc1Cl | 700 | > 25000
74 | – | – | O=C(Nc1cccc(Cl)c1)c1ccc(F)c([N+](=O)[O-])c1 | 4000 | –
75 | – | – | Cc1ccc(-c2nc3ccccc3s2)cc1NC(=O)c1ccc(F)c(C(F)(F)F)c1 | 21000 | –
76 | – | – | O=C(Nc1ccc(Cl)c(Cl)c1)c1cc([N+](=O)[O-])c(F)cc1F | 200 | 2400
77 | – | – | Cc1cc(Cl)c(Cl)cc1NC(=O)c1ccc(F)c([N+](=O)[O-])c1 | 2400 | –
78 | – | – | Cc1ccc(-c2nc3ccccc3s2)cc1NC(=O)c1cc([N+](=O)[O-])c(Cl)cc1Cl | 4300 | –
79 | – | – | Cc1ccc(-c2nc3ccccc3o2)cc1NC(=O)c1cc([N+](=O)[O-])c(F)cc1Cl | 400 | 16000
80 | – | – | O=C(Nc1cncc(-c2nc3ccccc3o2)c1)c1cc([N+](=O)[O-])c(F)cc1F | 500 | > 30000

Row | Compound | solubility kinetic at 18 h [1] [µM] | t1/2 [2] [min] | EC50 (Leishmania mexicana) [nM] | EC50 (BJ) [nM]
81 | Cc1cc(Cl)c(Cl)cc1NC(=O)c1ccc(N2CCNCC2)c(C#N)c1 | 3.6 (≈ 1.4 µg/mL) | 48 | 900 | 13500
